Test results published in ChEMBL document CHEMBL2434856, “Synthesis and in vitro and in vivo evaluation of antimalarial polyamines” (Eur J Med Chem, 2013).
The source made the active and inactive calls. The calls are words filed in the database; no cut-off is given here.

Experiments:
[1] = Selectivity index, ratio of IC50 for rat L6 cells to IC50 for erythrocytic stage of chloroquine and pyrimethamine-resistant Plasmodium falciparum K1; format: toxicity, cell-based; details: read-out: Ratio IC50
How it was run: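 Selectivity index calculated as the IC50 against rat L6 skeletal myoblasts divided by the IC50 against the erythrocytic stage of P. falciparum K1, both in µM. Chloroquine served as the positive control in the parasite assay. IC50 values are means of duplicate assays.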

Plasmodium falciparum = test: Antimalarial activity against erythrocytic stage of chloroquine and pyrimethamine-resistant Plasmodium falciparum K1; format: functional, organism-based
How it was run: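 P. falciparum K1 (chloroquine- and pyrimethamine-resistant), erythrocytic stage, growth inhibition read as IC50 in µM. Chloroquine served as the positive control. Values are means of duplicate assays.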

L6 = test: Cytotoxicity against rat L6 cells; format: cell-based
How it was run: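 Rat skeletal myoblast L6 cell line, tested alongside the P. falciparum K1 assay so that a selectivity index (IC50 L6 / IC50 Pf) could be derived. Read-out is IC50 in µM, reported as the mean of duplicate assays.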

Mus musculus [2] = test: Acute toxicity in NMRI mouse infected with GFP-transfected Plasmodium berghei ANKA at 100 mg/kg, ip; format: organism-based; set-up: dose 100 mg/kg, route intraperitoneal; details: in vivo
Plasmodium berghei [3] = test: Antimalarial activity against GFP-transfected Plasmodium berghei ANKA infected in NMRI mouse assessed as reduction of parasitaemia at 20 mg/kg, ip qd for 4 days
Plasmodium berghei [4] = test: Antimalarial activity against GFP-transfected Plasmodium berghei ANKA infected in NMRI mouse assessed as increase of mean survival time at 20 mg/kg, ip qd for 4 days
Mus musculus [5] = test: Acute toxicity in NMRI mouse infected with GFP-transfected Plasmodium berghei ANKA at 150 mg/kg, ip; format: organism-based; set-up: dose 150 mg/kg, route intraperitoneal; details: in vivo
Plasmodium berghei [6] = test: Antimalarial activity against GFP-transfected Plasmodium berghei ANKA infected in NMRI mouse assessed as reduction of parasitaemia at 50 mg/kg, ip qd for 4 days
Plasmodium berghei [7] = test: Antimalarial activity against GFP-transfected Plasmodium berghei ANKA infected in NMRI mouse assessed as increase of mean survival time at 50 mg/kg, ip qd for 4 days
Plasmodium berghei [8] = test: Antimalarial activity against GFP-transfected Plasmodium berghei ANKA infected in NMRI mouse assessed as reduction of parasitaemia at 30 mg/kg, ip qd for 4 days; set-up: scale not given: the % may be the effect or the level left; details: route intraperitoneal
Plasmodium berghei [9] = test: Antimalarial activity against GFP-transfected Plasmodium berghei ANKA infected in NMRI mouse assessed as increase of mean survival time at 30 mg/kg, ip qd for 4 days

| Compound | selectivity ratio [1] | IC50 (Plasmodium falciparum) | IC50 (L6) | also measured |
| --- | --- | --- | --- | --- |
| COc1ccc(OC)c(CCC(=O)NCCCN(CCCCCCCCCCCCN(CCCNC(=O)CCc2cc(OC)ccc2OC)C(=O)OC(C)(C)C)C(=O)OC(C)(C)C)c1 | 13 | 0.18 µM | 2.3 µM | – |
| CC(C)(C)OC(=O)N(CCCCCCCCCCCCN(CCCNC(=O)c1ccccc1)C(=O)OC(C)(C)C)CCCNC(=O)c1ccccc1 | 52 | 0.16 µM | 8.3 µM | – |
| O=C(NCCCNCCCCNCCCNC(=O)c1ccccc1)c1ccccc1 | 200 | 0.45 µM | 89 µM | – |
| O=C(Cc1ccccc1)NCCCNCCCCCCCCNCCCNC(=O)Cc1ccccc1 | 4930 | 0.015 µM | 74 µM | Activity (Mus musculus [2]): Toxic; Activity (Plasmodium berghei [3]): inactive; Activity (Plasmodium berghei [4]): inactive |
| COc1ccc(CCC(=O)NCCCNCCCCNCCCNC(=O)CCc2ccc(OC)c(OC)c2)cc1OC | 160 | 0.46 µM | 73 µM | – |
| O=C(CCc1ccccc1O)NCCCNCCCCNCCCNC(=O)CCc1ccccc1O | 5700 | 0.015 µM | 86 µM | Activity (Mus musculus [5]): Non-toxic; Activity (Plasmodium berghei [6]): inactive; Activity (Plasmodium berghei [7]): inactive |
| COc1ccc(OC)c(C(=O)NCCCN(CCCCCCCCCCCCN(CCCNC(=O)c2cc(OC)ccc2OC)C(=O)OC(C)(C)C)C(=O)OC(C)(C)C)c1 | 10 | 0.18 µM | 1.8 µM | – |
| COc1ccc(CCC(=O)NCCCNCCCCCCCCCCCCNCCCNC(=O)CCc2ccc(OC)c(OC)c2)cc1OC | 803 | 0.071 µM | 57 µM | – |
| CC(C)(C)OC(=O)N(CCCCCCCCCCCCN(CCCNC(=O)CCc1ccccc1O)C(=O)OC(C)(C)C)CCCNC(=O)CCc1ccccc1O | 28 | 0.13 µM | 3.6 µM | – |
| COc1ccc(CCC(=O)NCCCN(CCCCCCCCCCCCN(CCCNC(=O)CCc2ccc(OC)c(OC)c2)C(=O)OC(C)(C)C)C(=O)OC(C)(C)C)cc1OC | 38 | 0.066 µM | 2.5 µM | – |
| O=C(Cc1ccccc1O)NCCCNCCCCCCCCCCCCNCCCNC(=O)Cc1ccccc1O | 4880 | 0.0086 µM | 42 µM | – |
| COc1ccc(OC)c(CC(=O)NCCCN(CCCCCCCCN(CCCNC(=O)Cc2cc(OC)ccc2OC)C(=O)OC(C)(C)C)C(=O)OC(C)(C)C)c1 | 40 | 0.048 µM | 1.9 µM | – |
| COc1ccccc1CC(=O)NCCCNCCCCCCCCCCCCNCCCNC(=O)Cc1ccccc1OC | 269 | 0.078 µM | 21 µM | – |
| COc1ccccc1CC(=O)NCCCN(CCCCCCCCCCCCN(CCCNC(=O)Cc1ccccc1OC)C(=O)OC(C)(C)C)C(=O)OC(C)(C)C | 5.9 | 0.46 µM | 2.7 µM | – |
| COc1ccc(OC)c(C(=O)NCCCNCCCCCCCCCCCCNCCCNC(=O)c2cc(OC)ccc2OC)c1 | 5.6 | 0.39 µM | 2.2 µM | – |
| CC(C)(C)OC(=O)N(CCCCCCCCN(CCCNC(=O)Cc1ccccc1O)C(=O)OC(C)(C)C)CCCNC(=O)Cc1ccccc1O | 22 | 0.73 µM | 16 µM | – |
| CC(C)(C)OC(=O)N(CCCCCCCCCCCCN(CCCNC(=O)c1ccccc1O)C(=O)OC(C)(C)C)CCCNC(=O)c1ccccc1O | 186 | 0.5 µM | 93 µM | – |
| O=C(CCc1ccccc1)NCCCNCCCCCCCCCCCCNCCCNC(=O)CCc1ccccc1 | 95 | 0.073 µM | 6.9 µM | – |
| O=C(CCc1ccccc1)NCCCNCCCCNCCCNC(=O)CCc1ccccc1 | 910 | 0.1 µM | 91 µM | – |

| Compound | selectivity ratio [1] | IC50 (Plasmodium falciparum) | IC50 (L6) | also measured |
| --- | --- | --- | --- | --- |
| CC(C)(C)OC(=O)N(CCCCCCCCCCCCN(CCCNC(=O)Cc1ccccc1)C(=O)OC(C)(C)C)CCCNC(=O)Cc1ccccc1 | 32 | 0.26 µM | 8.2 µM | – |
| COc1ccc(OC)c(CC(=O)NCCCN(CCCCCCCCCCCCN(CCCNC(=O)Cc2cc(OC)ccc2OC)C(=O)OC(C)(C)C)C(=O)OC(C)(C)C)c1 | 14 | 0.16 µM | 2.2 µM | – |
| COc1ccc(OC)c(C(=O)NCCCNCCCCNCCCNC(=O)c2cc(OC)ccc2OC)c1 | 81 | 0.93 µM | 75 µM | – |
| COc1ccc(OC)c(CC(=O)NCCCNCCCCCCCCNCCCNC(=O)Cc2cc(OC)ccc2OC)c1 | 5080 | 0.012 µM | 61 µM | – |
| COc1ccc(OC)c(CC(=O)NCCCNCCCCCCCCCCCCNCCCNC(=O)Cc2cc(OC)ccc2OC)c1 | 121 | 0.19 µM | 23 µM | – |
| COc1ccc(CC(=O)NCCCNCCCCCCCCCCCCNCCCNC(=O)Cc2ccc(OC)cc2)cc1 | 95 | 0.2 µM | 19 µM | – |
| COc1ccc(CC(=O)NCCCN(CCCCCCCCCCCCN(CCCNC(=O)Cc2ccc(OC)cc2)C(=O)OC(C)(C)C)C(=O)OC(C)(C)C)cc1 | 22 | 0.21 µM | 4.7 µM | – |
| O=C(Cc1ccccc1O)NCCCNCCCCNCCCNC(=O)Cc1ccccc1O | – | – | – | Activity (Mus musculus [5]): Toxic; Activity (Plasmodium berghei [8]): 27.9%; Activity (Plasmodium berghei [9]): inactive |
| O=C(NCCCNCCCCCCCCCCCCNCCCNC(=O)c1ccccc1O)c1ccccc1O | 6.6 | 0.38 µM | 2.5 µM | – |
| CC(C)(C)OC(=O)N(CCCCCCCCCCCCN(CCCNC(=O)Cc1ccccc1O)C(=O)OC(C)(C)C)CCCNC(=O)Cc1ccccc1O | 59 | 0.17 µM | 10 µM | – |
| COc1ccc(OC)c(CCC(=O)NCCCNCCCCCCCCCCCCNCCCNC(=O)CCc2cc(OC)ccc2OC)c1 | 59 | 0.11 µM | 6.5 µM | – |
| O=C(Cc1ccccc1O)NCCCNCCCCCCCCNCCCNC(=O)Cc1ccccc1O | 42300 | 0.0013 µM | 55 µM | – |
| O=C(CCc1ccccc1O)NCCCNCCCCCCCCCCCCNCCCNC(=O)CCc1ccccc1O | 6530 | 0.0095 µM | 62 µM | – |
| CC(C)(C)OC(=O)N(CCCCCCCCN(CCCNC(=O)Cc1ccccc1)C(=O)OC(C)(C)C)CCCNC(=O)Cc1ccccc1 | 18 | 0.47 µM | 8.6 µM | – |
| O=C(Cc1ccccc1)NCCCNCCCCCCCCCCCCNCCCNC(=O)Cc1ccccc1 | 138 | 0.16 µM | 22 µM | – |
| COc1ccc(OC)c(CCC(=O)NCCCNCCCCNCCCNC(=O)CCc2cc(OC)ccc2OC)c1 | 16200 | 0.0061 µM | 99 µM | – |
| O=C(NCCCNCCCCCCCCCCCCNCCCNC(=O)c1ccccc1)c1ccccc1 | 43 | 0.16 µM | 6.9 µM | – |
| CC(C)(C)OC(=O)N(CCCCCCCCCCCCN(CCCNC(=O)CCc1ccccc1)C(=O)OC(C)(C)C)CCCNC(=O)CCc1ccccc1 | 17 | 0.24 µM | 4 µM | – |
| O=C(NCCCNCCCCNCCCNC(=O)c1ccccc1O)c1ccccc1O | 44 | 1.9 µM | 83 µM | – |
